Measurements reported in ChEMBL document CHEMBL4270620, “Synthesis and anti-fibrosis activity study of 14-deoxyandrographolide-19-oic acid and 14-deoxydidehydroandrographolide-19-oic acid derivatives” (Eur J Med Chem, 2018).
pIC50: −log10 of the molar value. The source made the active and inactive calls. The calls are words filed in the database; no cut-off is given here.

Tests used:
NIH3T3 [1] = experiment: Antifibrotic activity against mouse NIH/3T3 cells assessed as inhibition of cell proliferation after 72 hrs by MTT assay; assay type: functional, cell-based; conditions: for pIC50: Mus musculus, NIH3T3, 72 h, read-out: IC50
Method in brief: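 NIH-3T3 seeded at 5000 cells/well in DMEM/F12 with 10% FBS, allowed to attach 24 h, then exposed 72 h to graded compound concentrations. MTT (5 mg/mL stock) added for 2–4 h, formazan dissolved in DMSO, OD read at 490 nm. IC50 from regression equation; three repeats, mean.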

[2] = Inhibition of cell proliferation in HUVEC at 10 uM […] by MTT assay relative to control; assay type: cell-based; conditions: human, HUVEC cells
Method in brief: (§1)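 MTT test on HUVEC (DMEM/F12, 10% FBS) plated at 5000 cells/well, attached 24 h, then treated at 1, 10, 40 and 80 μM for the period printed as 42 h. MTT (5 mg/mL stock) incubated 2–4 h, formazan dissolved in DMSO, absorbance at 490 nm. Proliferation relative to control; mean of three experiments.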

[3] = Inhibition of cell proliferation in HUVEC at 80 uM after […] by MTT assay relative to control; assay type: cell-based; conditions: human, HUVEC cells; method in brief: as §1
NIH3T3 [4] = experiment: (§2) Antifibrotic activity against mouse NIH/3T3 cells assessed as inhibition of TGFbeta1-induced increase in alpha-SMA mRNA level at 500 nM preincubated for 1 hr followed by TGFbeta-1 addition measured after 24 hrs by qRT-PCR method; assay type: functional, cell-based
Method in brief: (§3)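 NIH-3T3 cells pretreated 1 h with 500 nM compound, then stimulated with rat TGF-β1 5 ng/ml for 24 h. RNA extracted and qPCR run 40 cycles (95 °C 5 s / 60 °C 60 s). Transcripts normalized to GAPDH, fold change by 2^-ΔΔCt. n = 3, means ± SD.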

NIH3T3 [5] = experiment: (§4) Antifibrotic activity against mouse NIH/3T3 cells assessed as inhibition of TGFbeta1-induced increase in FN mRNA level at 500 nM preincubated for 1 hr followed by TGFbeta-1 addition measured after 24 hrs by qRT-PCR method; assay type: functional, cell-based; method in brief: as §3
NIH3T3 [6] = experiment: (§5) Antifibrotic activity against mouse NIH/3T3 cells assessed as inhibition of TGFbeta1-induced increase in COL1A1 mRNA level at 500 nM preincubated for 1 hr followed by TGFbeta-1 addition measured after 24 hrs by qRT-PCR method; assay type: functional, cell-based; method in brief: as §3
NIH3T3 [7] = experiment: Antifibrotic activity against mouse NIH/3T3 cells assessed as inhibition of alpha-SMA mRNA level at 500 nM measured after 24 hrs by qRT-PCR method; assay type: functional, cell-based
Method in brief: (§6)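 NIH-3T3 (DMEM/F12, 10% FBS, 37 °C, 5% CO2) given 500 nM compound without TGF-β1 for 24 h. Total RNA extracted; qPCR of α-SMA, FN, COL1A1 run 40 cycles (95 °C 5 s, 60 °C 60 s). Normalized to GAPDH, relative expression by 2^-ΔΔCt. Mean of three experiments ± SD.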

NIH3T3 [8] = experiment: Antifibrotic activity against mouse NIH/3T3 cells assessed as inhibition of FN mRNA level at 500 nM measured after 24 hrs by qRT-PCR method; assay type: functional, cell-based; method in brief: as §6
NIH3T3 [9] = experiment: Antifibrotic activity against mouse NIH/3T3 cells assessed as inhibition of COL1A1 mRNA level at 500 nM measured after 24 hrs by qRT-PCR method; assay type: functional, cell-based; method in brief: as §6
NIH3T3 [10] = experiment: as §2, with “protein expression by measuring ratio of alpha-SMA to beta-actin protein” for “mRNA”, “Western blot” for “qRT-PCR”, “method (reference value: 0.87)” for “method”; assay type: functional
Method in brief: (§7)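 Western blot of NIH-3T3 treated with 500 nM compound plus rat TGF-β1 5 ng/ml for 24 h; PBS as control. RIPA/1% PMSF lysates quantified by BCA, run on 10% SDS-PAGE and blotted to PVDF. Blocked in 5% milk; α-SMA, FN, COL1A1 primaries 1:1000 overnight at 4 °C; HRP secondary 1:5000 for 2 h; ECL. Band intensity relative to β-actin. Three repeats, means ± SD.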

NIH3T3 [11] = experiment: as §4, with “protein expression by measuring ratio of FN to beta-actin protein” for “mRNA”, “Western blot” for “qRT-PCR”, “method (reference value: 0.95)” for “method”; assay type: functional; method in brief: as §7
NIH3T3 [12] = experiment: as §5, with “protein expression by measuring ratio of COL1A1 to beta-actin protein” for “mRNA”, “Western blot” for “qRT-PCR”, “method (reference value: 0.26)” for “method”; assay type: functional; method in brief: as §7

C=C1CC[C@H]2[C@@](C)(CC[C@@H](OC(C)=O)[C@@]2(C)C(=O)OC)[C@@H]1CCC1=CCOC1=O
pIC50 (NIH3T3 [1]): 4.09

C=C1CC[C@H]2[C@@](C)(CC[C@@H](OC(C)=O)[C@@]2(C)C(=O)OCc2ccccc2)[C@@H]1CCC1=CCOC1=O
pIC50 (NIH3T3 [1]): 4.89 | inhibition at 10 µM [2]: 6.6% | inhibition at 80 µM [3]: 55.7% | inhibition (NIH3T3 [4]): Active | inhibition (NIH3T3 [5]): Active | inhibition (NIH3T3 [6]): Active | inhibition (NIH3T3 [7]): Active | inhibition (NIH3T3 [8]): Active | inhibition (NIH3T3 [9]): Active | Ratio (NIH3T3 [10]): 0.4 | Ratio (NIH3T3 [11]): 0.46 | Ratio (NIH3T3 [12]): 0.38

C=C1CC[C@H]2[C@@](C)(CC[C@@H](O)[C@@]2(C)C(=O)OCc2ccccn2)[C@@H]1/C=C/C1=CCOC1=O
pIC50 (NIH3T3 [1]): 4.10

C=C1CC[C@H]2[C@@](C)(CC[C@@H](OC(C)=O)[C@@]2(C)C(=O)OCc2ccccn2)[C@@H]1CCC1=CCOC1=O
pIC50 (NIH3T3 [1]): 4.26

C=C1CC[C@H]2[C@@](C)(CC[C@@H](O)[C@@]2(C)C(=O)OCc2ccccc2)[C@@H]1CCC1=CCOC1=O
pIC50 (NIH3T3 [1]): 4.42

C=C1CC[C@H]2[C@@](C)(CC[C@@H](O)[C@@]2(C)C(=O)OC)[C@@H]1C/C=C1\C=COC1=O
pIC50 (NIH3T3 [1]): 3.75

C=C1CC[C@H]2[C@@](C)(CC[C@@H](OC(C)=O)[C@@]2(C)C(=O)OCc2ccccc2)[C@@H]1C/C=C1\C=COC1=O
pIC50 (NIH3T3 [1]): 4.11

C=C1CC[C@H]2[C@@](C)(CC[C@@H](O)[C@@]2(C)C(=O)OCc2ccccc2)[C@@H]1C/C=C1\C=COC1=O
pIC50 (NIH3T3 [1]): 3.75

C=C1CC[C@@H]2[C@](C)(CO)[C@H](O)CC[C@@]2(C)[C@@H]1CCC1=CCOC1=O [DEOXYANDROGRAPHOLIDE]
pIC50 (NIH3T3 [1]): 3.75 | inhibition (NIH3T3 [4]): Active | inhibition (NIH3T3 [5]): Active | inhibition (NIH3T3 [6]): Active | inhibition (NIH3T3 [7]): Active | inhibition (NIH3T3 [8]): Active | inhibition (NIH3T3 [9]): Active

C=C1CC[C@H]2[C@@](C)(CC[C@@H](OC(C)=O)[C@@]2(C)C(=O)OCc2ccccn2)[C@@H]1/C=C/C1=CCOC1=O
pIC50 (NIH3T3 [1]): 4.46

C=C1CC[C@@H]2[C@](C)(CO)[C@H](O)CC[C@@]2(C)[C@@H]1C/C=C1/C(=O)OC[C@H]1O [ANDROGRAPHOLIDE]
pIC50 (NIH3T3 [1]): 4.02 | inhibition at 10 µM [2]: 10.4% | inhibition at 80 µM [3]: 26.4% | inhibition (NIH3T3 [4]): Active | inhibition (NIH3T3 [5]): Active | inhibition (NIH3T3 [6]): Active | inhibition (NIH3T3 [7]): Active | inhibition (NIH3T3 [8]): Active | inhibition (NIH3T3 [9]): Active

C=C1CC[C@H]2[C@@](C)(CC[C@@H](O)[C@@]2(C)C(=O)OC)[C@@H]1/C=C/C1=CCOC1=O
pIC50 (NIH3T3 [1]): 3.96

C=C1CC[C@H]2[C@@](C)(CC[C@@H](O)[C@@]2(C)C(=O)OCc2ccccn2)[C@@H]1CCC1=CCOC1=O
pIC50 (NIH3T3 [1]): 4.10

C=C1CC[C@H]2[C@@](C)(CC[C@@H](OC(C)=O)[C@@]2(C)C(=O)OCc2ccccc2)[C@@H]1/C=C/C1=CCOC1=O
pIC50 (NIH3T3 [1]): 4.28

C=C1CC[C@H]2[C@@](C)(CC[C@@H](OC(C)=O)[C@@]2(C)C(=O)OC)[C@@H]1C/C=C1\C=COC1=O
pIC50 (NIH3T3 [1]): 4.16

C=C1CC[C@@H]2[C@](C)(CO)[C@H](O)CC[C@@]2(C)[C@@H]1C/C=C1\C=COC1=O
IC50 (NIH3T3 [1]; nih3t3): Not Active

C=C1CC[C@@H]2[C@](C)(CO)[C@H](O)CC[C@@]2(C)[C@@H]1/C=C/C1=CCOC1=O
pIC50 (NIH3T3 [1]): 4.19 | inhibition (NIH3T3 [4]): Active | inhibition (NIH3T3 [5]): Active | inhibition (NIH3T3 [6]): Active | inhibition (NIH3T3 [7]): Active | inhibition (NIH3T3 [8]): Active | inhibition (NIH3T3 [9]): Active

C=C1CC[C@H]2[C@@](C)(CC[C@@H](OC(C)=O)[C@@]2(C)C(=O)OC)[C@@H]1/C=C/C1=CCOC1=O
pIC50 (NIH3T3 [1]): 4.49

C=C1CC[C@H]2[C@@](C)(CC[C@@H](O)[C@@]2(C)C(=O)OC)[C@@H]1CCC1=CCOC1=O
pIC50 (NIH3T3 [1]): 4.22

C=C1CC[C@H]2[C@@](C)(CC[C@@H](O)[C@@]2(C)C(=O)OCc2ccccc2)[C@@H]1/C=C/C1=CCOC1=O
pIC50 (NIH3T3 [1]): 4.87 | inhibition at 10 µM [2]: 9.7% | inhibition at 80 µM [3]: 68.7% | inhibition (NIH3T3 [4]): Active | inhibition (NIH3T3 [5]): Active | inhibition (NIH3T3 [6]): Active | inhibition (NIH3T3 [7]): Active | inhibition (NIH3T3 [8]): Active | inhibition (NIH3T3 [9]): Active | Ratio (NIH3T3 [10]): 0.39 | Ratio (NIH3T3 [11]): 0.47 | Ratio (NIH3T3 [12]): 0.42
